Assay results: PubChem BioAssay AID1885 (Broad Institute, 2009)
Several values for one entry are separate records, joined by “and”; a condition that tells them apart may be missing. Equal entries are not always repeated. The whole screen tested about 300,000 compounds, of which about 4,400 (1.5%) were called active.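 Rule for the calls: active = mean inhibition across valid replicates above about 55% (limit read from the data); inconclusive = mean below that limit but half or more replicates reach it; inactive = mean below it, under half of replicates reach it.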 The entries come from a sample that favours actives as a whole. More than one record can exist for a structure, and the calls need not agree.

Assay: inhibitors of intracellular T. cruzi growth, primary screen, luminescence, NIH3T3 host cells (AID 1885);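 note: signal also drops with host cell toxicity which is not excluded here; 0% = plate median of DMSO wells and 100% = zero luminescence signal; higher percent means less beta-gal luminescence so fewer parasites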
Conditions: T. cruzi beta-gal in NIH3T3, luminescence, 90 h; stronger effect = higher value; concentration not given here
In short: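 Read-out: Parasite load inhibition, % | Test system: Mouse NIH/3T3 fibroblasts infected with β-gal-expressing T. cruzi Tulahuen C4 | Amount: 5,000 cells/well | Medium: DMEM, 2% fetal bovine serum | Signal: GalScreen β-gal luminescence, detergent lysis, 60 min | Timing: 3 h attach, ≥90 h co-culture | Also added: Tulahuen C4 trypomastigotes, 5000/well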

**Q.** Which inhibition does the source give for `COc1ccc2sc(N(CCCN(C)C)C(=O)c3ccc(S(=O)(=O)N(C)C4CCCCC4)cc3)nc2c1` here?
**A.** The inhibition was 61% (active).

**Q.** With `N#Cc1ccccc1NC(=O)COc1c(Br)cc(Br)c2cccnc12` as the compound, how does the inhibition read?
**A.** Its inhibition is -12.8% (inactive).

**Q.** Which inhibition does the source give for `Cc1ccc(C(=O)NNC(=O)c2ccncc2)cc1S(=O)(=O)N1CCCCC1` here?
**A.** The inhibition was -3.57% (inactive).

**Q.** Which inhibition does the source give for `COc1cccc(COc2ccc(N(C)S(=O)(=O)c3ccccc3)cc2)c1` here?
**A.** The inhibition was 9.64% (inactive).

**Q.** With `O=C(C1=C[C@H](c2ccc(C(F)(F)F)cc2)C[C@H](OCc2ccc(CO)cc2)O1)N1CCN(Cc2ccccc2)CC1` as the compound, how does the inhibition read?
**A.** Its inhibition is 40.5% (inactive).

**Q.** For `CC(NC(=O)COC(=O)c1ccc2c(c1)OCO2)c1ccccc1` (stereo not given), which inhibition is on record?
**A.** Its inhibition is -10.2% (inactive).

**Q.** Which inhibition does the source give for `Cc1nnc(N/N=C/c2ccccn2)[nH]c1=O` here?
**A.** The inhibition was 60.9% (active).

**Q.** For `CCCc1nc2c(c(=O)c3ccccc3n2C)c(=O)n1-c1cc(C)cc(C)c1`, which inhibition is on record?
**A.** The inhibition was 34.2% (inactive).

**Q.** Which inhibition does the source give for `CN(C)CCCCCN(C)Cc1cc2ccccc2o1` here?
**A.** Its inhibition is 69.5% (active).

**Q.** Which inhibition does the source give for `O=C(Nc1ccccc1Cl)N1CCN(c2ccc3nncn3n2)CC1` here?
**A.** Its inhibition is -2.95% (inactive).

**Q.** With `Cc1cccc2cc(CN(Cc3cccs3)C(=S)NCc3ccco3)c(=O)[nH]c12` as the compound, how does the inhibition read?
**A.** Its inhibition is 18.3% (inactive).

**Q.** Which inhibition does the source give for `COc1ccc(CNS(=O)(=O)c2cc3c4c(c2)CCN4C(=O)CC3)cc1` here?
**A.** Its inhibition is -11.2% (inactive).

**Q.** With `COc1ccccc1N(CC(=O)Nc1ccccc1C(=O)N1CCCC1)S(C)(=O)=O` as the compound, how does the inhibition read?
**A.** The inhibition was -3.65% (inactive).

**Q.** With `O=C(NC1CCN(Cc2ccccc2)CC1)c1cc(Br)c(Br)[nH]1` as the compound, how does the inhibition read?
**A.** The inhibition was 70.3% (active).

**Q.** With `CCc1ccccc1NC(=O)NCCN1CCCCC1` as the compound, how does the inhibition read?
**A.** The inhibition was 1.39% (inactive).

**Q.** Which inhibition does the source give for `CCOc1ccc2nc(N(CCCN(C)C)C(=O)c3ccc(C(=O)c4ccccc4)cc3)sc2c1` here?
**A.** Its inhibition is 34.6% (inactive).

**Q.** For `Cc1c(C(=O)NC(=S)NCc2cccnc2)oc2ccccc12`, which inhibition is on record?
**A.** Its inhibition is 63.2% (active).

**Q.** With `CSc1ccccc1NC(=O)C(C)N1C(=O)c2ccccc2S1(=O)=O` (stereo not given) as the compound, how does the inhibition read?
**A.** Its inhibition is -1.05% (inactive).

**Q.** With `O=C(c1ccncc1)N1CCN(S(=O)(=O)c2cccc([N+](=O)[O-])c2)CC1` as the compound, how does the inhibition read?
**A.** The inhibition was 25.7% (inactive).

**Q.** With `O=C1CSC(c2ccccc2)N1c1nc(-c2ccc(Cl)cc2Cl)cs1` (stereo not given) as the compound, how does the inhibition read?
**A.** The inhibition was 28.7% (inactive).

**Q.** With `O=C(CSc1ncnc2c1oc1ccccc12)NC1CCCC1` as the compound, how does the inhibition read?
**A.** The inhibition was 9.78% (inactive).

**Q.** With `Cc1cc(S(=O)(=O)Nc2ccc(C(=O)NCC(c3ccco3)N3CCCC3)cc2)ccc1F` (stereo not given) as the compound, how does the inhibition read?
**A.** Its inhibition is 63.7% (active).

**Q.** For `Cc1c(NC(=O)C(C)OC(=O)c2c3c(nc4ccccc24)CCC(C)C3)c(=O)n(-c2ccccc2)n1C` (stereo not given), which inhibition is on record?
**A.** The inhibition was -9.27% (inactive).

**Q.** Which inhibition does the source give for `O=C(CCN1CCN(C/C=C/c2ccccc2)CC1)Nc1cccc(F)c1` here?
**A.** Its inhibition is 58.2% (active).

**Q.** Which inhibition does the source give for `COc1ccc(NS(=O)(=O)c2cc(NC(=O)/C=C/c3cc(OC)c(OC)c(OC)c3)ccc2N2CCCCC2)cc1` here?
**A.** The inhibition was 54.8% (active).

**Q.** Which inhibition does the source give for `COC(C[C@@H]1O[C@@H]1C(=O)[C@@H](C)OCc1ccccc1)OC` here?
**A.** Its inhibition is 3.07% (inactive).

**Q.** With `COc1ccccc1CC(NC(C)=O)C(=O)NC1CCN(C(=O)Nc2ccccc2Cl)CC1` (stereo not given) as the compound, how does the inhibition read?
**A.** Its inhibition is -13.9% (inactive).

**Q.** With `COc1ccccc1CN1CCN(Cc2cc(OC)c(OC)cc2OC)CC1` as the compound, how does the inhibition read?
**A.** Its inhibition is 25.3% (inactive).

**Q.** With `O=C(Nc1ccc(S(=O)(=O)N2CCCC2)cc1Cl)C1=COCCO1` as the compound, how does the inhibition read?
**A.** Its inhibition is -14.4% (inactive).

**Q.** For `O=C(Cc1ccc(S(=O)(=O)N2CCOCC2)s1)NCCOc1ccccc1F`, which inhibition is on record?
**A.** Its inhibition is 5.5% (inactive).

**Q.** For `O=C(COc1ccc(Br)cc1F)NC1CCN(Cc2ccccc2)CC1`, which inhibition is on record?
**A.** Its inhibition is 38.4% (inactive).

**Q.** With `CC(C)c1nc(SCC(=O)NC(=O)NC(C)(C)C)n[nH]1` as the compound, how does the inhibition read?
**A.** The inhibition was -2.85% (inactive).

**Q.** Which inhibition does the source give for `Cc1cc(C)c(C)c(S(=O)(=O)N2CCN(C(=O)c3ccc4c(=O)n5c(nc4c3)CCC5)CC2)c1C` here?
**A.** The inhibition was -5.27% (inactive).

**Q.** With `Cc1nc(NC(=O)c2cccc(Cl)c2)sc1-c1csc(Nc2cccc(Cl)c2)n1` as the compound, how does the inhibition read?
**A.** The inhibition was -1.87% (inactive).

**Q.** With `CCCOc1ccc(Cn2ccnc2)cc1[N+](=O)[O-]` as the compound, how does the inhibition read?
**A.** The inhibition was 30.6% (inactive).

**Q.** With `S=C(NCc1ccc(Cl)cc1)NC1CCCCC1` as the compound, how does the inhibition read?
**A.** Its inhibition is 10.1% (inactive).

**Q.** For `O=C(CSc1ncccn1)NCCc1ccccc1`, which inhibition is on record?
**A.** The inhibition was -13.3% (inactive).

**Q.** For `Cc1ccc(C(=O)C[n+]2cc(-c3ccccc3)n3c2CCCCC3)cc1`, which inhibition is on record?
**A.** The inhibition was 45.3% (inactive) and 65.4% (active).

**Q.** Which inhibition does the source give for `O=C(CCCCCn1c(=S)[nH]c2cc3c(cc2c1=O)OCO3)N1CCN(c2ccc(F)cc2)CC1` here?
**A.** The inhibition was 7.91% (inactive).

**Q.** For `COc1ccccc1CN(C)C(=O)c1cc2ccccc2o1`, which inhibition is on record?
**A.** Its inhibition is 0.505% (inactive).

**Q.** Which inhibition does the source give for `CCCCn1c(N)c(N(Cc2ccccc2OC)C(=O)COc2cc(C)ccc2Cl)c(=O)[nH]c1=O` here?
**A.** Its inhibition is 6.73% (inactive).

**Q.** For `COc1cccc(NC(=O)CN(C)C(=O)CSC(=S)N2CCCC2)c1`, which inhibition is on record?
**A.** The inhibition was -6.94% (inactive).

**Q.** With `O=C(CCC1CCCN(C(=O)c2ccc(F)c(F)c2)C1)N1CCN(c2ccccn2)CC1` (stereo not given) as the compound, how does the inhibition read?
**A.** The inhibition was 9.19% (inactive).

**Q.** Which inhibition does the source give for `CSc1ncccc1C(=O)N1CCCC(CCC(=O)NCc2ccccc2F)C1` (stereo not given) here?
**A.** The inhibition was 2.43% (inactive).

**Q.** Which inhibition does the source give for `Cc1cc(NC(=O)CCC2COc3ccccc3O2)no1` (stereo not given) here?
**A.** The inhibition was 1.39% (inactive).

**Q.** With `O=S(=O)(Nc1ccc(O)c2ccccc12)c1ccc(OC(F)(F)F)cc1` as the compound, how does the inhibition read?
**A.** The inhibition was 8.4% (inactive).

**Q.** For `COc1ccc(Cc2nnc(SCC(=O)Nc3ccc(C)c(Cl)c3)[nH]c2=O)cc1`, which inhibition is on record?
**A.** Its inhibition is 23.1% (inactive).

**Q.** For `O=C(NCc1ccccc1)C1=C[C@@H](c2ccc(C(F)(F)F)cc2)C[C@@H](OCc2ccc(CO)cc2)O1`, which inhibition is on record?
**A.** The inhibition was 63% (active).

**Q.** For `CN1C(C(=O)NCC2CC2)CC2Cn3c(nc4ccccc43)C21` (stereo not given), which inhibition is on record?
**A.** The inhibition was -19% (inactive).

**Q.** For `CC(C)(C)c1ccc(C(=O)NCCn2c(N)c(C#N)c3nc4ccccc4nc32)cc1`, which inhibition is on record?
**A.** The inhibition was -43.8% (inactive).

**Q.** With `COc1cc(C(=O)N2CCN(C3CCC(C)CC3)CC2)cc(OC)c1OC` (stereo not given) as the compound, how does the inhibition read?
**A.** The inhibition was 25.8% (inactive).

**Q.** Which inhibition does the source give for `O=C(COc1cccc2ccccc12)Nc1cc(S(=O)(=O)N2CCOCC2)ccc1N1CCOCC1` here?
**A.** Its inhibition is 2.7% (inactive).

**Q.** Which inhibition does the source give for `CCn1c(/C=C/c2ccc([N+](=O)[O-])o2)nc2ccccc2c1=O` here?
**A.** The inhibition was 85.9% (active).

**Q.** For `O=C(NCCS(=O)(=O)N1CCN(c2ccc(F)cc2)CC1)c1ccc2c(c1)OCO2`, which inhibition is on record?
**A.** Its inhibition is -12.2% (inactive).

**Q.** With `CC(C)Nc1nnc(SC(C)C(=O)N(C)C2CCCCC2)s1` (stereo not given) as the compound, how does the inhibition read?
**A.** The inhibition was -3% (inactive).

**Q.** With `O=C(CN1CCCCCC1)Nc1ccc(S(=O)(=O)N2CCCCC2)cc1` as the compound, how does the inhibition read?
**A.** Its inhibition is -0.319% (inactive).

**Q.** Which inhibition does the source give for `CN(C)CCN(C(=O)CN1C(=O)c2ccccc2C1=O)c1nc2cc3c(cc2s1)OCCO3` here?
**A.** Its inhibition is 66.3% (active).

**Q.** With `CCOC(=O)C1=C(c2ccccc2)N=C2SCC(=O)N2C1c1ccc(O)c(OC)c1` (stereo not given) as the compound, how does the inhibition read?
**A.** The inhibition was -14.5% (inactive).

**Q.** With `COc1ccc(/C=C/C(=O)NC(=S)NN2CCCCC2c2cccnc2)cc1` (stereo not given) as the compound, how does the inhibition read?
**A.** Its inhibition is 42.1% (inactive).

**Q.** For `O=C(NCCC1CCCCN1S(=O)(=O)c1ccccc1)C(=O)NCC1CCCO1` (stereo not given), which inhibition is on record?
**A.** The inhibition was -5.32% (inactive).
